The text below walks through data of ChEMBL document CHEMBL4330094, “Potent Metabolic Sialylation Inhibitors Based on C-5-Modified Fluorinated Sialic Acids” (J Med Chem, 2019).

In data set [1] the test system is B16-F10. Briefly: Effect on total cell surface glycosylation in mouse B16F10 cells assessed as inhibition of biotinylated PSA-lectin binding at 102.4 uM after 3 days by flow cytometry. The class given is cell-based. Particulars: b16-f10, 72 h. The method, boiled down:
(§1)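 B16-F10 cells were exposed 3 days to 102.4 µM compound or DMSO. Staining used biotinylated lectins (AAL 5, PNA 5, GSL-I 1, LCA 1, PHA-L 1, PSA 1, SJA 1, WGA 1 µg/ml) in carbo-free blocking buffer with 1 mM CaCl and 1 mM MgCl for 45-60 min at 4 °C, then streptavidin-PE for 20 min at 4 °C. Flow cytometry read-out was MFI, mean ± SEM from two independent experiments.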
A general note: In flow cytometry, cells or beads pass a laser one at a time.

A short description of data set [2]: Inhibition of sialyltransferase in HEK293 cells assessed as decrease in lectin binding after 3 days by biotinylated MAL2 lectin and streptavidin-PE based flow cytometry. Type of data set: cell-based, Homo sapiens. The essentials: (§2)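 Each cell line was incubated 3 days with increasing compound concentrations or equivalent DMSO. Cells were stained with biotinylated MALII (5 µg/ml) in carbo-free blocking buffer with 1 mM CaCl/MgCl for 45-60 min at 4 °C, washed in PBS/1% BSA/0.02% azide, then stained with streptavidin-PE for 20 min at 4 °C. For flow cytometry, MFI was normalized to control as % lectin binding.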

In data set [3] the test system is B16-F10. Briefly: Inhibition of sialyltransferase in mouse B16-F10 cells assessed as recovery time for sialylation at 25.6 uM pretreated for 3 days followed by washing and re-seeding and measured after 6 days by biotinylated MAL2 lectin-based flow cytometry. The class given is cell-based. The essentials:
(§3)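 B16-F10 cells were pretreated 3 days with 25.6 or 51.2 µM compound or DMSO, washed, reseeded, and sampled daily for 6 days. They were stained with biotinylated MALII (5 µg/ml, 45-60 min, 4 °C) plus streptavidin-PE. Flow cytometry MFI was normalized to control as % lectin binding.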

Data set [4] relates to B16-F10. The data set is described as follows: Effect on total cell surface glycosylation in mouse B16F10 cells assessed as inhibition of biotinylated WGA-lectin binding at 102.4 uM after 3 days by flow cytometry. The class given is cell-based. The conditions noted are these: b16-f10, 72 h. The essentials: as §1
Data set [5] in a line: Inhibition of sialyltransferase in human HeLa cells assessed as decrease in lectin binding after 3 days by biotinylated MAL2 lectin and streptavidin-PE based flow cytometry. Type of data set: cell-based. The essentials: as §2
A short description of data set [6]: Inhibition of sialyltransferase in mouse 9464D cells assessed as decrease in lectin binding after 3 days by biotinylated MAL2 lectin and streptavidin-PE based flow cytometry. Type of data set: cell-based. The essentials: as §2
Data set [7] can be described thus: Inhibition of sialyltransferase in human THP1 cells assessed as decrease in lectin binding after 3 days by biotinylated MAL2 lectin and streptavidin-PE based flow cytometry. Type of data set: cell-based. The essentials: as §2
For data set [8], the system named is B16-F10. Briefly: Effect on total cell surface glycosylation in mouse B16F10 cells assessed as inhibition of biotinylated SJA-lectin binding at 102.4 uM after 3 days by flow cytometry. The class given is cell-based. Particulars: b16-f10, 72 h. The method, boiled down: as §1
For data set [9], the system named is B16-F10. Briefly: Effect on total cell surface glycosylation in mouse B16F10 cells assessed as inhibition of biotinylated AAL-lectin binding at 102.4 uM after 3 days by flow cytometry. The conditions noted are these: b16-f10, 72 h. Type of data set: cell-based. The method, boiled down: as §1
Data set [10] deals with B16-F10. The data set is described as follows: Effect on total cell surface glycosylation in mouse B16F10 cells assessed as inhibition of biotinylated PHA-L lectin binding at 102.4 uM after 3 days by flow cytometry. The class given is cell-based. Particulars: b16-f10, 72 h. The essentials: as §1
Data set [11] relates to B16-F10. The data set is described as follows: Effect on total cell surface glycosylation in mouse B16F10 cells assessed as inhibition of biotinylated LCA-lectin binding at 102.4 uM after 3 days by flow cytometry. The class given is cell-based. The conditions noted are these: b16-f10, 72 h. The method, boiled down:
as §1

For data set [12], the system named is B16-F10. Briefly: Inhibition of sialyltransferase in mouse B16-F10 cells assessed as reduction in CMP-Sia pool at 51.2 uM after 1 to 24 hrs using fluorinated compounds by reverse-phase ion pairing chromatography/triple quadrupole mass spectrometric analysis. The class given is cell-based. The essentials:
(§4)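 B16-F10 cells were incubated 1, 2, 4, 8 or 24 h with 51.2 µM fluorinated analogue or DMSO. Cells were washed with ammonium carbonate buffer (pH 7.4) and snap-frozen in liquid nitrogen. Extraction was twice for 3 min with cold 40% acetonitrile/40% methanol/20% water, followed by centrifugation for 3 min and vacuum drying.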

Data set [13] is described as follows: Inhibition of sialyltransferase in mouse B16F10 cells assessed as decrease in lectin binding after 3 days by biotinylated MAL2 lectin and streptavidin-PE based flow cytometry. The class given is cell-based. The essentials: as §2
In data set [14] the test system is B16-F10. The data set is described as follows: Effect on total cell surface glycosylation in mouse B16F10 cells assessed as inhibition of biotinylated GSL1-lectin binding at 102.4 uM after 3 days by flow cytometry. Particulars: b16-f10, 72 h. Type of data set: cell-based. The essentials: as §1
In data set [15] the target is N-acylneuraminate cytidylyltransferase (Mus musculus, UniProt Q99KK2). Briefly: Prodrug activation in mouse B16F10 cells assessed as CMAS-mediated CMP-SiaFR levels at 51.2 uM after 1 to 24 hrs using fluorinated compounds by reverse-phase ion pairing chromatography/triple quadrupole mass spectrometric analysis. Type of data set: cell-based. The essentials: as §4
Sequence of N-acylneuraminate cytidylyltransferase (Q99KK2 whole entry): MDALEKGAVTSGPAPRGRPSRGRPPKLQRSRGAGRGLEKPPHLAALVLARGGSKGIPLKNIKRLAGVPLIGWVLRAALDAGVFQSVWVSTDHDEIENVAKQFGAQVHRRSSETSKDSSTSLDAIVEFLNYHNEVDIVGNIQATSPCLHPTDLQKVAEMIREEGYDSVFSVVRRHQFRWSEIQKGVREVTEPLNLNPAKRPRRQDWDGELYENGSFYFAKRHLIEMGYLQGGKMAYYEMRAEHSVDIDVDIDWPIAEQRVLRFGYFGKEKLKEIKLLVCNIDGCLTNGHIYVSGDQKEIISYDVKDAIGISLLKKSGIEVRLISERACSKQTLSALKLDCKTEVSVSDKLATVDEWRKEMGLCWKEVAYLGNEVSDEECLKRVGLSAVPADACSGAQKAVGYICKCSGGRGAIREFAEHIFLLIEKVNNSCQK
Data set [16] concerns B16-F10. Briefly: Effect on total cell surface glycosylation in mouse B16F10 cells assessed as inhibition of biotinylated PNA lectin binding at 102.4 uM after 3 days by flow cytometry. Type of data set: cell-based. Particulars: b16-f10, 72 h. The essentials:
as §1

In data set [17] the test system is B16-F10. Briefly: Inhibition of sialyltransferase in mouse B16-F10 cells assessed as recovery time for sialylation at 51.2 uM pretreated for 3 days followed by washing and re-seeding and measured after 6 days by biotinylated MAL2 lectin-based flow cytometry. The class given is cell-based. The method, boiled down:
as §3

The test system of data set [18] is B16-F10. Briefly: Relative inhibitory potency, ratio of SiaFAc to compound EC50 for inhibition of sialyltransferase in mouse B16-F10 cells. Type of data set: cell-based.
In data set [19] the test system is B16-F10. The data set is described as follows: Cytotoxicity against mouse B16F10 cells assessed as reduction in metabolic activity at 204.8 uM after 3 days by MTT assay. Type of data set: ADME, cell-based. Particulars: b16-f10, 72 h. For orientation: Tetrazolium dyes change colour on reduction, which living cells bring about.
Data set [20] deals with B16-F10. Briefly: Cytotoxicity against mouse B16F10 cells assessed as reduction in metabolic activity at <51.2 uM after 3 days by MTT assay. The class given is ADME, cell-based. Particulars: b16-f10, 72 h.
Data set [21] can be described thus: Inhibition of sialyltransferase in mouse EL4 cells assessed as decrease in lectin binding after 3 days by biotinylated MAL2 lectin and streptavidin-PE based flow cytometry. Type of data set: cell-based. The method, boiled down: as §2

Active and inactive are the calls of the source. The rule behind the calls is not given here. Bounds are passed on as bounds.

A word on the EC50: it is the concentration that produces a half-maximal response. In the case of `C#CCOC(=O)N[C@H]1[C@H]([C@H](OC(C)=O)[C@@H](COC(C)=O)OC(C)=O)OC(OC(C)=O)(C(=O)OC)[C@H](F)[C@@H]1OC(C)=O` (stereo not given in full), the Activity entry in data set [1], in data set [4], in data set [8], in data set [9], in [10] and in data set [11] was “Non-Toxic” each time. Further, the Activity entry in data set [14], in data set [16], in [19] and in [20] was “Non-Toxic” each time. Moreover, the EC50 in data set [2] was 1.19 µM; in data set [5], 1.65 µM; in data set [6] it was 10.7 µM; in data set [7], 0.42 µM; in data set [13], 0.72 µM; in [21] it was 51 µM. The sialylation recovery time result in data set [3] was “Active”. For the same compound, the inhibition entry in [12] was “Active”. Moreover, in data set [15], the Drug metabolism entry is “Metabolite_Detected”. In addition, in [17], the TIME lay in the range of 120 to 144 h. The Ratio EC50 in data set [18] worked out at 37.

In the case of `COC(=O)C1(OC(C)=O)O[C@@H]([C@H](OC(C)=O)[C@@H](COC(C)=O)OC(C)=O)[C@H](NC(C)=O)[C@@H](OC(C)=O)[C@H]1F` (stereo not given in full), the Activity entry in [1], in [4], in [8], in data set [9], in data set [10] and in data set [11] was “Non-Toxic” in each case. Moreover, the Activity result in data set [14], in data set [16], in data set [19] and in data set [20] was “Non-Toxic” each time. The EC50 was 45.2 µM in data set [2]; 53 µM in data set [5]; over 102 µM in data set [6]; 8.5 µM in data set [7]; 26.8 µM in data set [13]; over 102 µM in data set [21]. Further, the sialylation recovery time result in data set [3] is “Active”. In data set [15], the Drug metabolism entry was “Metabolite_Detected”. Also, the TIME in data set [17] was 48 to 72 h.

As for `C#CCCC(=O)N[C@H]1[C@H]([C@H](OC(C)=O)[C@@H](COC(C)=O)OC(C)=O)OC(OC(C)=O)(C(=O)OC)[C@H](F)[C@@H]1OC(C)=O` (stereo not given in full), the Activity entry in [1], in data set [4], in data set [8], in data set [9], in data set [10] and in data set [11] was “Non-Toxic” in each case. Moreover, the Activity entry in [14], in data set [16], in data set [19] and in [20] was “Non-Toxic” throughout. Moreover, the EC50 in data set [2] was 26.2 µM; in [5], 62.3 µM; in [6] it was over 102 µM; in [7] it was 10.4 µM; in data set [13], 40.6 µM; in [21], over 102 µM. Besides, the sialylation recovery time result in data set [3] is “Active”. Further, the Drug metabolism result in data set [15] was “Metabolite_Detected”. Further, the TIME in data set [17] is 48 to 72 h. In addition, the Ratio EC50 in [18] was 1.

With `CCOC(=O)N[C@H]1[C@H]([C@H](OC(C)=O)[C@@H](COC(C)=O)OC(C)=O)OC(OC(C)=O)(C(=O)OC)[C@H](F)[C@@H]1OC(C)=O` (stereo not given in full), the Activity result in data set [1], in data set [4], in data set [8], in data set [9], in data set [10] and in data set [11] was “Non-Toxic” in each case. Further, the Activity result in data set [14], in [16], in data set [19] and in data set [20] was “Non-Toxic” each time. In addition, the EC50 in [2] stood at 2.02 µM; in data set [5], 2.02 µM; in data set [6], 8.91 µM; in data set [7], 0.45 µM; in [13], 1.78 µM; in [21], 42 µM. The sialylation recovery time result in data set [3] is “Active”. For the same compound, the inhibition result in data set [12] is “Active”. In addition, the Drug metabolism result in [15] is given as “Metabolite_Detected”. The TIME in data set [17] was 120 to 144 h. For the same compound, the Ratio EC50 in data set [18] was found to be 15.

Turning to `COC(=O)C1(OC(C)=O)O[C@@H]([C@H](OC(C)=O)[C@@H](COC(C)=O)OC(C)=O)[C@H](NC(=O)COC(C)=O)[C@@H](OC(C)=O)[C@H]1F` (stereo not given in full), the Activity entry in data set [1], in data set [4], in data set [8], in [9], in data set [10] and in data set [11] was “Non-Toxic” in each case. The Activity result in data set [14], in data set [16], in data set [19] and in [20] was “Non-Toxic” each time. The 50% effective concentration (EC50) in [2] was 53.6 µM; in [5], 16.6 µM; in [6], over 102 µM; in data set [7], 4.24 µM; in data set [13] it was 4.98 µM; in data set [21] it was over 102 µM. In addition, in data set [3], the sialylation recovery time entry is “Active”. Also, the TIME in data set [17] is 48 to 72 h. Moreover, the Ratio EC50 in data set [18] came to 5.
